Test results taken from ChEMBL document CHEMBL1121633, “Neuroleptic 4-aryltetrahydropyrrolo[3,4-b]indoles” (1980).

Assays:
Rattus norvegicus [1] = experiment: Antipsychotic activity was assessed by ability to antagonize the stereotypy induced in rats by d-amphetamine (5 mg / kg, ip) after 5 h; format: functional
Procedure, shortened: (§1)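 Rats were housed singly in covered plastic compartments and briefly acclimated. Groups of five received compound ip at doses spaced 0.5 log unit (e.g., 1, 3.2, 10, 32 mg/kg). d-Amphetamine sulfate 5 mg/kg ip was given 1, 5 or 24 h later. One hour after each challenge, at peak amphetamine effect, each rat's most characteristic behavior was rated on a six-point scale.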

Rattus norvegicus [2] = experiment: Antipsychotic activity was assessed by ability to antagonize the stereotypy induced in rats by d-amphetamine (5 mg / kg, ip) after 1 h; format: functional; procedure, shortened: as §1
Rattus norvegicus [3] = experiment: Antipsychotic activity was assessed by ability to antagonize the stereotypy induced in rats by d-amphetamine (5 mg/kg, ip) after 24 h; format: functional; procedure, shortened: as §1
Rattus norvegicus [4] = experiment: Antipsychotic activity was assessed by ability to antagonize the stereotypy induced in rats by d-amphetamine (5 mg/kg, ip) after 5 h; format: functional; procedure, shortened: as §1
Rattus norvegicus [5] = experiment: Antipsychotic activity was assessed by ability to antagonize the stereotypy induced in rats by d-amphetamine (5 mg/kg, ip) after 1 h; Range is 10-32; format: functional; procedure, shortened: as §1
Rattus norvegicus [6] = experiment: Antipsychotic activity was assessed by ability to antagonize the stereotypy induced in rats by d-amphetamine (5 mg/kg, ip) after 1 h; format: functional; procedure, shortened: as §1
Rattus norvegicus [7] = experiment: Antipsychotic activity was assessed by ability to antagonize the stereotypy induced in rats by d-amphetamine (5 mg / kg, ip) after 1 h; Range is 3.2-5.6; format: functional; procedure, shortened: as §1
Rattus norvegicus [8] = experiment: Antipsychotic activity was assessed by ability to antagonize the stereotypy induced in rats by d-amphetamine (5 mg / kg, ip) after 5 h; Range is 10-32; format: functional; procedure, shortened: as §1
Rattus norvegicus [9] = experiment: Antipsychotic activity was assessed by ability to antagonize the stereotypy induced in rats by d-amphetamine (5 mg / kg, ip) after 24 h; Range is 3.2-10; format: functional; procedure, shortened: as §1
Rattus norvegicus [10] = experiment: Antipsychotic activity was assessed by ability to antagonize the stereotypy induced in rats by d-amphetamine (5 mg / kg, ip) after 5 h; Range is 1.0-3.2; format: functional; procedure, shortened: as §1
Rattus norvegicus [11] = experiment: Antipsychotic activity was assessed by ability to antagonize the stereotypy induced in rats by d-amphetamine (5 mg / kg, ip) after 1 h; Range is 1.0-3.2; format: functional; procedure, shortened: as §1
Rattus norvegicus [12] = experiment: Antipsychotic activity was assessed by ability to antagonize the stereotypy induced in rats by d-amphetamine (5 mg/kg, ip) after 1 h; Range is 3.2-10; format: functional; procedure, shortened: as §1
Rattus norvegicus [13] = experiment: Antipsychotic activity was assessed by ability to antagonize the stereotypy induced in rats by d-amphetamine (5 mg/kg, ip) after 5 h; Range is 3.2-10; format: functional; procedure, shortened: as §1
Rattus norvegicus [14] = experiment: Antipsychotic activity was assessed by ability to antagonize the stereotypy induced in rats by d-amphetamine (5 mg / kg, ip) after 1 h; Range is 0.1-0.32; format: functional; procedure, shortened: as §1
Rattus norvegicus [15] = experiment: Antipsychotic activity was assessed by ability to antagonize the stereotypy induced in rats by d-amphetamine (5 mg / kg, ip) after 5 h; Range is 0.1-0.32; format: functional; procedure, shortened: as §1
Rattus norvegicus [16] = experiment: Antipsychotic activity was assessed by ability to antagonize the stereotypy induced in rats by d-amphetamine (5 mg / kg, ip) after 24 h; Range is 1.0-3.2; format: functional; procedure, shortened: as §1
Rattus norvegicus [17] = experiment: Antipsychotic activity was assessed by ability to antagonize the stereotypy induced in rats by d-amphetamine (5 mg / kg, ip) after 1 h; Range is 3.2-10
Rattus norvegicus [18] = experiment: Antipsychotic activity was assessed by ability to antagonize the stereotypy induced in rats by d-amphetamine (5 mg / kg, ip) after 24 h; format: functional; procedure, shortened: as §1

Question: What does the source list for `CCOC(=O)N1Cc2[nH]c3ccc(F)cc3c2C1.Cl`?
Answer: ED50 (Rattus norvegicus [1]): > 32 mg/kg; ED50 (Rattus norvegicus [2]): > 32 mg/kg

Question: What does the source list for `Cl.OC(CCCN1Cc2c(n(-c3ccc(F)cc3)c3ccc(F)cc23)C1)c1ccccc1` (stereo unspecified)?
Answer: ED50 (Rattus norvegicus [3]): > 32 mg/kg; ED50 (Rattus norvegicus [4]): > 10 mg/kg; ED50 (Rattus norvegicus [5]): 10 mg/kg

Question: Which ED50 (Rattus norvegicus [1]) does the source give for `Cl.O=C(CCCCN1Cc2c(n(-c3ccc(F)cc3)c3ccc(F)cc23)C1)c1ccc(F)cc1` here?
Answer: > 32 mg/kg

Question: What about the ED50 (Rattus norvegicus [2]) of the same compound?
Answer: 32 mg/kg

Question: Which ED50 (Rattus norvegicus [1]) does the source give for `CCCN1Cc2c(n(-c3ccc(F)cc3)c3ccc(F)cc23)C1.I` here?
Answer: > 32 mg/kg

Question: What about the ED50 (Rattus norvegicus [2]) of the same compound?
Answer: > 32 mg/kg

Question: What does the source list for `Cl.Fc1ccc(-n2c3c(c4cc(F)ccc42)CN(CCc2ccccc2)C3)cc1`?
Answer: ED50 (Rattus norvegicus [1]): > 32 mg/kg; ED50 (Rattus norvegicus [2]): > 32 mg/kg

Question: For `CCOC(=O)N1Cc2c(n(-c3ccc(F)cc3)c3ccc(F)cc23)C1`, which ED50 (Rattus norvegicus [4]) is on record?
Answer: > 32 mg/kg

Question: What about the ED50 (Rattus norvegicus [6]) of the same compound?
Answer: > 32 mg/kg

Question: Which results are given for `Cl.O=C(CCCN1Cc2c(n(-c3ccc(F)cc3)c3ccc(F)cc23)C1)c1ccccc1`?
Answer: ED50 (Rattus norvegicus [1]): > 32 mg/kg; ED50 (Rattus norvegicus [2]): > 32 mg/kg

Question: With `CN1Cc2c(n(-c3ccc(F)cc3)c3ccc(F)cc23)C1.Cl` as the compound, how does the ED50 (Rattus norvegicus [1]) read?
Answer: > 10 mg/kg

Question: And the ED50 (Rattus norvegicus [7])?
Answer: 3.2 mg/kg

Question: Which results are given for `Cl.OC(CCCCN1Cc2c(n(-c3ccc(F)cc3)c3ccc(F)cc23)C1)c1ccc(F)cc1` (stereo unspecified)?
Answer: ED50 (Rattus norvegicus [2]): > 32 mg/kg; ED50 (Rattus norvegicus [8]): 10 mg/kg

Question: `Cl.Fc1ccc(-n2c3c(c4cc(F)ccc42)CN(Cc2ccccc2)C3)cc1` was tested. Which ED50 (Rattus norvegicus [1]) did it give?
Answer: > 32 mg/kg

Question: And the ED50 (Rattus norvegicus [2])?
Answer: > 32 mg/kg

Question: With `Cl.OC(CCCN1Cc2c(n(-c3ccc(F)cc3)c3ccc(F)cc23)C1)c1ccc(F)cc1` (stereo unspecified) as the compound, how does the ED50 (Rattus norvegicus [9]) read?
Answer: 3.2 mg/kg

Question: What about the ED50 (Rattus norvegicus [10]) of the same compound?
Answer: 1 mg/kg

Question: And the ED50 (Rattus norvegicus [11])?
Answer: 1 mg/kg

Question: For `Cl.O=C(CCCN1Cc2c(n(-c3ccc(F)cc3)c3ccc(F)cc23)C1)c1ccc(F)cc1`, which ED50 (Rattus norvegicus [3]) is on record?
Answer: > 10 mg/kg

Question: And the ED50 (Rattus norvegicus [12])?
Answer: 3.2 mg/kg

Question: What about the ED50 (Rattus norvegicus [13]) of the same compound?
Answer: 3.2 mg/kg

Question: `Cl.OC(CCCN1CCc2c(c3cc(F)ccc3n2-c2ccc(F)cc2)C1)c1ccc(F)cc1` (stereo unspecified) was tested. Which ED50 (Rattus norvegicus [14]) did it give?
Answer: 0.1 mg/kg

Question: What about the ED50 (Rattus norvegicus [15]) of the same compound?
Answer: 0.1 mg/kg

Question: And the ED50 (Rattus norvegicus [16])?
Answer: 1 mg/kg

Question: `Cl.Fc1ccc(-n2c3c(c4cc(F)ccc42)CNC3)cc1` was tested. Which ED50 (Rattus norvegicus [3]) did it give?
Answer: 32 mg/kg

Question: What about the ED50 (Rattus norvegicus [4]) of the same compound?
Answer: > 32 mg/kg

Question: And the ED50 (Rattus norvegicus [6])?
Answer: > 32 mg/kg

Question: For `CN(C)CCCN1c2ccccc2Sc2ccc(Cl)cc21` [CHLORPROMAZINE], which ED50 (Rattus norvegicus [17]) is on record?
Answer: 3.2 mg/kg

Question: And the ED50 (Rattus norvegicus [1])?
Answer: 17.8 mg/kg

Question: And the ED50 (Rattus norvegicus [18])?
Answer: 56 mg/kg
